The nature of data set [1]: Inhibition of RANKL-stimulated osteoclastogenesis in mouse RAW264 cells assessed as reduction in TRAP activity after 4 days in presence of RANKL. Type of data set: functional, cell-based. The gist of the method:
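Murine RAW264 cells differentiated with RANKL (50 ng/mL) for 4 days, with or without compound at a range of concentrations. TRAP activity was read as absorbance at 405 nm, and the IC50 was taken from inhibition of RANKL-induced TRAP up-regulation. Cytotoxicity toward RAW264 cells was also checked.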

Data set [2] in a line: Cytotoxicity against mouse RAW264 cells assessed as cell survival at 5 uM relative to control. In kind it is toxicity. As to conditions: read-out: Survival.
Data set [3] concerns RAW264. Put plainly: Inhibition of RANKL-stimulated osteoclastogenesis in mouse RAW264 cells assessed reduction in TRAP-positive multinucleated cells at 20 uM after 4 days in presence of RANKL by TRAP-staining based microscopic analysis. Type of data set: functional, cell-based. The gist of the method: (§1)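 RAW264 cells were treated with RANKL (50 ng/mL) plus compound at 10 or 20 μM, or without compound, for 4 days. They were then stained with TRAP-staining solution, which stains positive cells red. TRAP-positive multinuclear cells (≥3 nuclei) were counted by microscopy.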

Data set [4] deals with RAW264. Put plainly: Inhibition of RANKL-stimulated osteoclastogenesis in mouse RAW264 cells assessed reduction in TRAP-positive multinucleated cells at 10 uM after 4 days in presence of RANKL by TRAP-staining based microscopic analysis. Type of data set: functional, cell-based. In outline:
as §1

This passage reports IC50, viability and inhibition results from ChEMBL document CHEMBL3865838, “Ceylonamides A-F, Nitrogenous Spongian Diterpenes That Inhibit RANKL-Induced Osteoclastogenesis, from the Marine Sponge Spongia ceylonensis” (J Nat Prod, 2016).

pIC50: −log10 of the molar value. Activity calls are given as the source filed them. The calls are words filed in the database; no cut-off is given here.

As a reminder, the pIC50 is the negative decadic logarithm of the IC50, by convention in mol/L. Turning to `C[C@]12CCC[C@](C)(C(=O)O)[C@@H]1CC[C@@]1(C)C3=C(CC[C@H]21)CN(CCc1ccccc1)C3=O`, the pIC50 in data set [1] was less than 4.30. In data set [2], the viability at 5 µM is 97%.
For `C[C@]12C[C@@H](O)C(=O)[C@](C)(CO)[C@@H]1CC[C@@]1(C)c3cocc3CC[C@H]21` [ISOSPONGIADIOL] the same measures were less than 4.30 and 96%.
For `C[C@]12CC(=O)[C@@H](O)[C@](C)(CO)[C@@H]1CC[C@@]1(C)c3cocc3CC[C@H]21` [SPONGIADIOL], in data set [1], the negative logarithm of the IC50 (pIC50) is less than 4.30. In addition, the viability at 5 µM in data set [2] was 97%.
The matching figures for `CC(C)CN1CC2=C(C1=O)[C@]1(C)CC[C@@H]3[C@](C)(CCC[C@]3(C)C(=O)O)[C@H]1CC2`: less than 4.30 and 100%.
In the case of `CC(C)CCN1CC2=C(C1=O)[C@]1(C)CC[C@@H]3[C@](C)(CCC[C@]3(C)C(=O)O)[C@H]1CC2`, in data set [1], the pIC50 was less than 4.30. In data set [2], the viability at 5 µM turned out to be 100%.
Turning to `CC(C)CCN1CC2=C(CC[C@@H]3[C@@]4(C)CCC[C@](C)(C(=O)O)[C@@H]4CC[C@@]23C)C1=O`, the inhibition result in data set [3] was “Active”. Also, the pIC50 in data set [1] is 4.74. Moreover, the viability at 5 µM in data set [2] turned out to be 87%.
For the compound `CC(C)CN1CC2=C(CC[C@@H]3[C@@]4(C)CCC[C@](C)(C(=O)O)[C@@H]4CC[C@@]23C)C1=O`, the pIC50 in data set [1] is less than 4.30. Further, in data set [2], the viability at 5 µM came out at 100%.
On to `CO[C@H]1O[C@@H](OC)C2=C1CC[C@@H]1[C@@]3(C)CCC[C@](C)(C(=O)O)[C@@H]3CC[C@@]21C`, for which the pIC50 in data set [1] is less than 4.30. Moreover, in data set [2], the viability at 5 µM stood at 98%.
Turning to `C[C@]12CCC[C@](C)(C(=O)O)[C@@H]1CC[C@@]1(C)C3=C(CC[C@H]21)C(=O)N(CCc1ccccc1)C3`, the inhibition entry in data set [4] is “Active”. Besides, the pIC50 in data set [1] is 4.89. In addition, the viability at 5 µM in data set [2] was 100%.
On to `C[C@]12CCC[C@](C)(C(=O)O)[C@@H]1CC[C@@]1(C)c3cocc3CC[C@H]21`, for which the pIC50 in data set [1] was less than 4.30. The viability at 5 µM in data set [2] is 100%.
With `C[C@]12CCC[C@](C)(C(=O)O)[C@@H]1CC[C@@]1(C)C3=C(CC[C@H]21)CNC3=O`, the negative-log IC50 (pIC50) in data set [1] is less than 4.30. In addition, the viability at 5 µM in data set [2] came to 100%.
